Measurements as given in ChEMBL document CHEMBL5303300, “EUbOPEN Chemogenomics Library - Multiplex” (2023).
Values joined by “and” are separate entries in the source; they are usually repeats but may differ in a detail not shown here. Equal entries are not always repeated.

Legend:
Fibroblast = assay: Multiplex assay against human fibroblast; assay type: toxicity, cell-based; settings: number of replicates 2
Method in brief: (§1)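 With compound added, live cells were imaged on a CQ1 microscope at 37°C and 5% CO2; staining with Hoechst33342, BioTracker Green Microtubule Cytoskeleton Dye, MitoTracker Red and Annexin V Alexa Fluor 680 had been done at seeding. The CellPathfinder machine-learning gating scheme split cells into Hoechst high-intensity objects or normal cells, normal cells into healthy, pyknosed or fragmented nuclei, and pyknosed cells into mitotic or apoptotic. The tubulin, mitochondrial-mass and membrane-permeability phenotypes are per cents of healthy-nucleus cells.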

HEK-293T = assay: Multiplex assay against HEK293T; assay type: toxicity, cell-based; settings: human, number of replicates 2; method in brief: as §1
[1] = 12 h, 1 µM, compound concentration 1 uM
[2] = 12 h, 10 µM, compound concentration 10 uM
[3] = 24 h, 1 µM, compound concentration 1 uM
[4] = 24 h, 10 µM, compound concentration 10 uM
[5] = 48 h, 1 µM, compound concentration 1 uM
[6] = 48 h, 10 µM, compound concentration 10 uM

Structure (SMILES): N[C@@H]1c2cccnc2[C@H](OC(=O)N2CCC(n3c(=O)[nH]c4ncccc43)CC2)CC[C@H]1c1cccc(F)c1F [RIMEGEPANT]
- Population Apoptotic (%) (Fibroblast; [1]): 56% and 33%
- Population Fragmented Nuclei (%) (Fibroblast; [1]): 6% and 16%
- Population Healthy Nuclei (%) (Fibroblast; [1]): 56% and 69%
- Population Hoechst High Intensity Objects (%) (Fibroblast; [1]): 0% and 3%
- Population Membrane Permeable-Phenotype (%) (Fibroblast; [1]): 5% and 7%
- Population Mitochondria Different-Phenotype (%) (Fibroblast; [1]): 1% and 0%
- Population Mitotic Cells (%) (Fibroblast; [1]): 43% and 66%
- Population Normal (%) (Fibroblast; [1]): 100% and 96%
- Population Pyknosed Nuclei (%) (Fibroblast; [1]): 37% and 14%
- Population Tubulin-Different-Phenotype (%) (Fibroblast; [1]): 20% and 21%
- Total Cell Count (Fibroblast; [1]): 129 and 236
- Population Apoptotic (%) (Fibroblast; [2]): 47% and 44%
- Population Fragmented Nuclei (%) (Fibroblast; [2]): 14% and 13%
- Population Healthy Nuclei (%) (Fibroblast; [2]): 75%
- Population Hoechst High Intensity Objects (%) (Fibroblast; [2]): 0%
- Population Membrane Permeable-Phenotype (%) (Fibroblast; [2]): 9% and 14%
- Population Mitochondria Different-Phenotype (%) (Fibroblast; [2]): 5% and 4%
- Population Mitotic Cells (%) (Fibroblast; [2]): 52% and 55%
- Population Normal (%) (Fibroblast; [2]): 100%
- Population Pyknosed Nuclei (%) (Fibroblast; [2]): 10% and 11%
- Population Tubulin-Different-Phenotype (%) (Fibroblast; [2]): 61% and 59%
- Total Cell Count (Fibroblast; [2]): 183 and 237
- Population Apoptotic (%) (Fibroblast; [3]): 54% and 32%
- Population Healthy Nuclei (%) (Fibroblast; [3]): 60% and 61%
- Population Hoechst High Intensity Objects (%) (Fibroblast; [3]): 0% and 2%
- Population Membrane Permeable-Phenotype (%) (Fibroblast; [3]): 10% and 1%
- Population Mitochondria Different-Phenotype (%) (Fibroblast; [3]): 0%
- Population Mitotic Cells (%) (Fibroblast; [3]): 45% and 67%
- Population Normal (%) (Fibroblast; [3]): 99% and 97%
- Population Pyknosed Nuclei (%) (Fibroblast; [3]): 35% and 18%
- Population Tubulin-Different-Phenotype (%) (Fibroblast; [3]): 22% and 15%
- Total Cell Count (Fibroblast; [3]): 124 and 234
- Population Apoptotic (%) (Fibroblast; [4]): 47% and 64%
- Population Fragmented Nuclei (%) (Fibroblast; [4]): 12%
- Population Healthy Nuclei (%) (Fibroblast; [4]): 78% and 80%
- Population Hoechst High Intensity Objects (%) (Fibroblast; [4]): 0%
- Population Membrane Permeable-Phenotype (%) (Fibroblast; [4]): 7% and 6%
- Population Mitochondria Different-Phenotype (%) (Fibroblast; [4]): 3% and 5%
- Population Mitotic Cells (%) (Fibroblast; [4]): 52% and 35%
- Population Normal (%) (Fibroblast; [4]): 100% and 99%
- Population Pyknosed Nuclei (%) (Fibroblast; [4]): 9% and 7%
- Population Tubulin-Different-Phenotype (%) (Fibroblast; [4]): 50% and 36%
- Total Cell Count (Fibroblast; [4]): 199 and 236
- Population Apoptotic (%) (Fibroblast; [5]): 65% and 48%
- Population Fragmented Nuclei (%) (Fibroblast; [5]): 8% and 21%
- Population Healthy Nuclei (%) (Fibroblast; [5]): 75% and 65%
- Population Hoechst High Intensity Objects (%) (Fibroblast; [5]): 0% and 1%
- Population Membrane Permeable-Phenotype (%) (Fibroblast; [5]): 4% and 2%
- Population Mitochondria Different-Phenotype (%) (Fibroblast; [5]): 1%
- Population Mitotic Cells (%) (Fibroblast; [5]): 35% and 51%
- Population Normal (%) (Fibroblast; [5]): 100% and 98%
- Population Pyknosed Nuclei (%) (Fibroblast; [5]): 16% and 12%
- Population Tubulin-Different-Phenotype (%) (Fibroblast; [5]): 6% and 10%
- Total Cell Count (Fibroblast; [5]): 125 and 227
- Population Apoptotic (%) (Fibroblast; [6]): 77% and 47%
- Population Fragmented Nuclei (%) (Fibroblast; [6]): 14% and 13%
- Population Healthy Nuclei (%) (Fibroblast; [6]): 81% and 78%
- Population Hoechst High Intensity Objects (%) (Fibroblast; [6]): 0%
- Population Membrane Permeable-Phenotype (%) (Fibroblast; [6]): 1% and 5%
- Population Mitochondria Different-Phenotype (%) (Fibroblast; [6]): 1% and 0%
- Population Mitotic Cells (%) (Fibroblast; [6]): 22% and 52%
- Population Normal (%) (Fibroblast; [6]): 99% and 100%
- Population Pyknosed Nuclei (%) (Fibroblast; [6]): 4% and 7%
- Population Tubulin-Different-Phenotype (%) (Fibroblast; [6]): 37% and 16%
- Total Cell Count (Fibroblast; [6]): 205 and 225
- Population Apoptotic (%) (HEK-293T; [1]): 64% and 44%
- Population Fragmented Nuclei (%) (HEK-293T; [1]): 4% and 5%
- Population Healthy Nuclei (%) (HEK-293T; [1]): 78% and 83%
- Population Hoechst High Intensity Objects (%) (HEK-293T; [1]): 14% and 10%
- Population Membrane Permeable-Phenotype (%) (HEK-293T; [1]): 3% and 1%
- Population Mitochondria Different-Phenotype (%) (HEK-293T; [1]): 18% and 17%
- Population Mitotic Cells (%) (HEK-293T; [1]): 35% and 55%
- Population Normal (%) (HEK-293T; [1]): 85% and 89%
- Population Pyknosed Nuclei (%) (HEK-293T; [1]): 17% and 10%
- Population Tubulin-Different-Phenotype (%) (HEK-293T; [1]): 47%
- Total Cell Count (HEK-293T; [1]): 573 and 694
- Population Apoptotic (%) (HEK-293T; [2]): 40% and 46%
- Population Fragmented Nuclei (%) (HEK-293T; [2]): 4%
- Population Healthy Nuclei (%) (HEK-293T; [2]): 83% and 84%
- Population Hoechst High Intensity Objects (%) (HEK-293T; [2]): 5% and 6%
- Population Membrane Permeable-Phenotype (%) (HEK-293T; [2]): 1% and 4%
- Population Mitochondria Different-Phenotype (%) (HEK-293T; [2]): 49% and 18%
- Population Mitotic Cells (%) (HEK-293T; [2]): 60% and 53%
- Population Normal (%) (HEK-293T; [2]): 94% and 93%
- Population Pyknosed Nuclei (%) (HEK-293T; [2]): 12% and 11%
- Population Tubulin-Different-Phenotype (%) (HEK-293T; [2]): 98% and 82%
- Total Cell Count (HEK-293T; [2]): 526 and 617
- Population Apoptotic (%) (HEK-293T; [3]): 56% and 37%
- Population Fragmented Nuclei (%) (HEK-293T; [3]): 7% and 6%
- Population Healthy Nuclei (%) (HEK-293T; [3]): 75% and 85%
- Population Hoechst High Intensity Objects (%) (HEK-293T; [3]): 11% and 8%
- Population Membrane Permeable-Phenotype (%) (HEK-293T; [3]): 0% and 1%
- Population Mitochondria Different-Phenotype (%) (HEK-293T; [3]): 5% and 4%
- Population Mitotic Cells (%) (HEK-293T; [3]): 43% and 62%
- Population Normal (%) (HEK-293T; [3]): 88% and 91%
